The values below come from ChEMBL document CHEMBL4196022, “Alkynyl-containing phenylthiazoles: Systemically active antibacterial agents effective against methicillin-resistant Staphylococcus aureus (MRSA)” (Eur J Med Chem, 2018).

A word on the MIC: it is the smallest concentration in the dilution series that meets the test's criterion for growth inhibition. The low end stands for inhibition by little substance, the high end for a need for much substance.

The structures appear in SMILES notation. Values after ≈ are worked out from the molar mass of the structure shown.

Data set [1] has as its system Staphylococcus aureus. Kind of data set: Antibacterial activity against methicillin-resistant Staphylococcus aureus NRS107 after 20 hrs by broth microdilution assay. It is filed as functional. The conditions noted are these: NRS107, 20 h. The essentials:
(§1)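 Broth microdilution per CLSI in cation-adjusted Mueller Hinton broth. Compounds serially diluted, in triplicate. Incubation at 37 °C for at least 20 hours. MIC taken as the lowest concentration with no visible bacterial growth.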

The test system of data set [2] is Staphylococcus aureus. Kind of data set: Antibacterial activity against methicillin-resistant Staphylococcus aureus USA300 after 20 hrs by broth microdilution assay. The format is functional. The conditions noted are these: USA300, 20 h. The essentials:
as §1
On the technique in general: In broth dilution the organism is exposed to a series of concentrations in liquid medium.

Data set [3] relates to Staphylococcus aureus. The experiment in a line: Bactericidal activity against methicillin-resistant Staphylococcus aureus USA300 up to 18 hrs by broth microdilution assay. It is filed as functional. As to conditions: USA300, 18 h, read-out: MBC99.9.
Data set [4] concerns Staphylococcus aureus. The experiment in a line: Bactericidal activity against methicillin-resistant Staphylococcus aureus NRS107 up to 18 hrs by broth microdilution assay. It is filed as functional. The conditions noted are these: NRS107, 18 h, read-out: MBC99.9.
For data set [5], the system named is Staphylococcus aureus. The experiment in a line: Antibacterial activity against methicillin-resistant Staphylococcus aureus NRS119 after 20 hrs by broth microdilution assay. It is filed as functional. As to conditions: NRS119, 20 h. In outline:
as §1

The subject of data set [6] is Staphylococcus aureus. The experiment in a line: Bactericidal activity against methicillin-resistant Staphylococcus aureus NRS119 up to 18 hrs by broth microdilution assay. It is filed as functional. The conditions noted are these: NRS119, 18 h, read-out: MBC99.9.
The test system of data set [7] is Staphylococcus aureus. Kind of data set: Antibacterial activity against methicillin-resistant Staphylococcus aureus NRS123 (USA400) after 20 hrs by broth microdilution assay. It is filed as functional. In outline: as §1
In data set [8] the test system is Staphylococcus aureus. The experiment in a line: Bactericidal activity against methicillin resistant Staphylococcus aureus NRS123 (USA400) up to 18 hrs by broth microdilution assay. The conditions noted are these: read-out: MBC99.9. The format is functional.
Data set [9] relates to Staphylococcus aureus. The experiment in a line: Antibacterial activity against vancomycin-resistant Staphylococcus aureus VRS10 after 20 hrs by broth microdilution assay. It is filed as functional. The conditions noted are these: VRS10, 20 h. In outline: as §1
The subject of data set [10] is Staphylococcus aureus. Kind of data set: Bactericidal activity against methicillin resistant vancomycin-resistant Staphylococcus aureus VRS10 up to 18 hrs by broth microdilution assay. It is filed as functional. As to conditions: VRS10, 18 h, read-out: MBC99.9.
Data set [11] deals with Staphylococcus aureus. The experiment in a line: Antibacterial activity against vancomycin-resistant Staphylococcus aureus VRS11a after 20 hrs by broth microdilution assay. The format is functional. The essentials:
as §1

The subject of data set [12] is Staphylococcus aureus. The experiment in a line: Bactericidal activity against methicillin resistant vancomycin-resistant Staphylococcus aureus VRS11a up to 18 hrs by broth microdilution assay. As to conditions: read-out: MBC99.9. The format is functional.
The subject of data set [13] is Staphylococcus aureus. Kind of data set: Antibacterial activity against vancomycin-resistant Staphylococcus aureus VRS12 after 20 hrs by broth microdilution assay. It is filed as functional. As to conditions: VRS12, 20 h. The essentials: as §1
For data set [14], the system named is Staphylococcus aureus. Kind of data set: Bactericidal activity against methicillin resistant vancomycin-resistant Staphylococcus aureus VRS12 up to 18 hrs by broth microdilution assay. The format is functional. The conditions noted are these: VRS12, 18 h, read-out: MBC99.9. In outline:
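MBC set up from the MIC plates. Aliquots from wells with no growth spotted onto tryptic soy agar and incubated at 37 °C for at least 18 hours. MBC taken as the lowest concentration giving 99.9% inhibition of bacterial growth.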

The test system of data set [15] is Staphylococcus aureus. Kind of data set: Potency index, ratio of vancomycin MIC to compound MIC for antibacterial activity against vancomycin-resistant Staphylococcus aureus VRS10. It is filed as functional.
Data set [16] has as its system Staphylococcus aureus. The experiment in a line: Potency index, ratio of vancomycin MIC to compound MIC for antibacterial activity against vancomycin-resistant Staphylococcus aureus VRS11a. It is filed as functional.
Data set [17] concerns Staphylococcus aureus. The experiment in a line: Potency index, ratio of vancomycin MIC to compound MIC for antibacterial activity against vancomycin-resistant Staphylococcus aureus VRS12. The format is functional.
Data set [18] concerns Staphylococcus aureus. Kind of data set: Ratio of MBC to MIC for methicillin-resistant Staphylococcus aureus USA300. The format is functional. The essentials:
(§2)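 MBC/MIC ratio. […] MBC by plating no-growth wells onto tryptic soy agar at 37 °C for at least 18 h; taken as the concentration giving 99.9% growth inhibition.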

The test system of data set [19] is Staphylococcus aureus. Kind of data set: Ratio of MBC to MIC for methicillin-resistant Staphylococcus aureus NRS107. It is filed as functional. In outline:
as §2

The subject of data set [20] is Staphylococcus aureus. Kind of data set: Ratio of MBC to MIC for methicillin-resistant Staphylococcus aureus NRS119. It is filed as functional. The essentials:
as §2

Data set [21] has as its system Staphylococcus aureus. The experiment in a line: Ratio of MBC to MIC for methicillin-resistant Staphylococcus aureus NRS123 (USA400). The format is functional. In outline:
as §2

The subject of data set [22] is Staphylococcus aureus. The experiment in a line: Ratio of MBC to MIC for vancomycin-resistant Staphylococcus aureus VRS10. It is filed as functional. In outline: as §2
Data set [23] has as its system Staphylococcus aureus. Kind of data set: Ratio of MBC to MIC for vancomycin-resistant Staphylococcus aureus VRS11a. The format is functional. In outline: as §2
The subject of data set [24] is Staphylococcus aureus. Kind of data set: Ratio of MBC to MIC for vancomycin-resistant Staphylococcus aureus VRS12. The format is functional. In outline:
as §2

In the next data set the test system is HRT-18 cell line. The experiment in a line: Cytotoxicity against human HRT18 cells assessed as reduction in cell viability up to 32 ug/ml after 2 hrs by MTS assay. The format is cell-based. As to conditions: hrt-18, 2 h. On the technique in general: Formazan colour is commonly taken as a measure of viable cells.
A short description of data set [25]: Selectivity index, ratio of toxic concentration for human HRT18 cells to MIC for methicillin-resistant Staphylococcus aureus. The format is toxicity. The conditions noted are these: read-out: Selectivity Index.

Consider `CCCCCC#Cc1ccc(-c2nc(C)c(/C(C)=N/NC3=NCCN3)s2)cc1`, for which the MIC with Staphylococcus aureus [1] worked out at 16 µg/mL (≈ 40.7 µM); in the data set with Staphylococcus aureus [2], 4 µg/mL (≈ 10.2 µM); in the data set with Staphylococcus aureus [5], 16 µg/mL (≈ 40.7 µM); against Staphylococcus aureus [7], 16 µg/mL (≈ 40.7 µM); in the data set on Staphylococcus aureus [9], 8 µg/mL (≈ 20.3 µM); against Staphylococcus aureus [11], 8 µg/mL (≈ 20.3 µM). Also, in the data set with Staphylococcus aureus [13], the lowest concentration to inhibit growth (MIC) was 16 µg/mL (≈ 40.7 µM). Further, the MBC in the data set with Staphylococcus aureus [3] was 8 µg/mL (≈ 20.3 µM); in the data set with Staphylococcus aureus [4], 32 µg/mL (≈ 81.3 µM); in the data set with Staphylococcus aureus [6] it was 32 µg/mL (≈ 81.3 µM); in the data set with Staphylococcus aureus [8], 32 µg/mL (≈ 81.3 µM); with Staphylococcus aureus [10] it was 64 µg/mL (≈ 163 µM); in the data set with Staphylococcus aureus [12], 16 µg/mL (≈ 40.7 µM). Also, in the data set with Staphylococcus aureus [14], the MBC is 32 µg/mL (≈ 81.3 µM). Moreover, the Ratio in the data set with Staphylococcus aureus [15] is recorded as above 100; in the data set with Staphylococcus aureus [16], above 100; in the data set with Staphylococcus aureus [17] it was above 100; in the data set with Staphylococcus aureus [18], “<=3”; with Staphylococcus aureus [19], “<=3”; in the data set with Staphylococcus aureus [20] it was “<=3”. Moreover, the Ratio entry with Staphylococcus aureus [21], in the data set with Staphylococcus aureus [22], in the data set on Staphylococcus aureus [23] and with Staphylococcus aureus [24] was “<=3” throughout.

`C/C(=N\NC1=NCCN1)c1sc(-c2ccc(C#Cc3ccccc3)cc2)nc1C` yielded an MIC with Staphylococcus aureus [2] of 8 µg/mL (≈ 20 µM). Moreover, the MBC in the data set on Staphylococcus aureus [3] was found to be 16 µg/mL (≈ 40 µM). Moreover, the Ratio result with Staphylococcus aureus [18] is “<=3”.

As for `C/C(=N\NC1=NCCN1)c1sc(-c2ccc(C#CC3CCCCC3)cc2)nc1C`, in the data set on Staphylococcus aureus [2], inhibition of growth (MIC) required 8 µg/mL (≈ 19.7 µM). Moreover, the MBC in the data set on Staphylococcus aureus [3] is 8 µg/mL (≈ 19.7 µM). In addition, the Ratio result with Staphylococcus aureus [18] is listed as “<=3”.

Regarding `CCCC#Cc1ccc(-c2nc(C)c(/C(C)=N/NC3=NCCN3)s2)cc1`, the MIC in the data set on Staphylococcus aureus [2] is above 64 µg/mL. Moreover, the MBC in the data set with Staphylococcus aureus [3] was above 64 µg/mL. Moreover, in the data set with Staphylococcus aureus [18], the Ratio entry is given as “<=3”.

The compound `C/C(=N\NC(=N)N)c1sc(-c2ccc(C#CC(C)(C)N)cc2)nc1C` gave an MIC in the data set with Staphylococcus aureus [2] of 64 µg/mL (≈ 181 µM). In addition, the MBC in the data set on Staphylococcus aureus [3] came out at 64 µg/mL (≈ 181 µM). Moreover, in the data set with Staphylococcus aureus [18], the Ratio entry is “<=3”.

Consider `CCCCCCC#Cc1ccc(-c2nc(C)c(/C(C)=N/NC(=N)N)s2)cc1`, for which the MIC against Staphylococcus aureus [1] was 4 µg/mL (≈ 10.5 µM); against Staphylococcus aureus [2], 4 µg/mL (≈ 10.5 µM); with Staphylococcus aureus [5], 1 µg/mL (≈ 2.62 µM); in the data set on Staphylococcus aureus [7], 4 µg/mL (≈ 10.5 µM); against Staphylococcus aureus [9] it was 2 µg/mL (≈ 5.24 µM); against Staphylococcus aureus [11] it was 0.5 µg/mL (≈ 1.31 µM). In addition, the MIC in the data set with Staphylococcus aureus [13] is 2 µg/mL (≈ 5.24 µM). For the same compound, the MBC with Staphylococcus aureus [3] was found to be 8 µg/mL (≈ 21 µM); in the data set on Staphylococcus aureus [4], 8 µg/mL (≈ 21 µM); with Staphylococcus aureus [6], 4 µg/mL (≈ 10.5 µM); in the data set on Staphylococcus aureus [8] it was 4 µg/mL (≈ 10.5 µM); in the data set on Staphylococcus aureus [10] it was 4 µg/mL (≈ 10.5 µM); in the data set with Staphylococcus aureus [12], 2 µg/mL (≈ 5.24 µM). Besides, the MBC with Staphylococcus aureus [14] was determined as 4 µg/mL (≈ 10.5 µM). The Ratio in the data set with Staphylococcus aureus [15] was above 100; with Staphylococcus aureus [16] it was above 100; with Staphylococcus aureus [17], 8; in the data set with Staphylococcus aureus [18], “<=3”; with Staphylococcus aureus [19], “<=3”; in the data set with Staphylococcus aureus [20] (read-out: Ratio) it was 4. The Ratio entry is “<=3” in the data set with Staphylococcus aureus [21], “<=3” with Staphylococcus aureus [22], 4 in the data set on Staphylococcus aureus [23] (read-out: Ratio) and “<=3” with Staphylococcus aureus [24]. Besides, the Activity result with HRT-18 cell line is “Non-Toxic”. Moreover, the selectivity ratio in data set [25] fell in the range of 7 to 31.

In the data set with Staphylococcus aureus [2], `C/C(=N\NC1=NCCN1)c1sc(-c2ccc(C#CC(C)(C)N)cc2)nc1C` gave an MIC above 64 µg/mL. Further, the MBC with Staphylococcus aureus [3] was above 64 µg/mL. Besides, the Ratio entry in the data set on Staphylococcus aureus [18] is recorded as “<=3”.
